Screening results as filed in PubChem.
TAAR1 antagonist – antagonists of human TAAR1. inhibition, % at 3 µM. Q96RJ0. CHO RD-HGA16 TAAR1, Fluo-8 calcium fluorescence, antagonist. 360,000 compounds, 1.5% hits;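 active means inhibition above a per-plate cutoff, the mean inhibition of test compounds on that plate plus 3 SD, cut at about 49% in these data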;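 further: 0% = DMSO plus EC80 beta-PEA response and 100% = DMSO alone without agonist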
Target sequence (Q96RJ0 whole entry, looked up): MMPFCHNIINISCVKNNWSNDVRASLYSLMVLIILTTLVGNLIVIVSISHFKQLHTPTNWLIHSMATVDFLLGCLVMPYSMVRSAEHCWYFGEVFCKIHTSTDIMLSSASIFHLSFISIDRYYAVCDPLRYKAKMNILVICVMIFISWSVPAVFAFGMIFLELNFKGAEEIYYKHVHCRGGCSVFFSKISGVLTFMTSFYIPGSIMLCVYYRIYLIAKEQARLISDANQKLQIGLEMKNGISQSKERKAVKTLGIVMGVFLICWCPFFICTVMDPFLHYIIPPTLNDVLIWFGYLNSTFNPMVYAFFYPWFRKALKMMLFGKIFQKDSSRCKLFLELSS
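Assay system: CHO-derived RD-HGA16 cells stably expressing human TAAR1 plus Gα16. Timing: 140 s kinetic read after compound, 140 s after agonist. Technique: kinetic Fluo-8 calcium fluorescence measurement. Measure: % inhibition of agonist calcium response.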
TAAR1 agonist – agonists of human TAAR1; CHO RD-HGA16 TAAR1, Fluo-8 calcium fluorescence; vehicle wells 0%, saturating PEA agonist 100%; Q96RJ0; 360,000 compounds, 0.99% hits; activation, % at 3 µM; AID 624467;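 active means activation above the mean activation of all test compounds in the run plus 3 SD, cut at about 38% in these data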
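Test system: RD-HGA16 (CHO) cells co-expressing Gα16 and hTAAR1 | Doses: Single dose, 3 µM | Schedule: 17-24 h seeding, 75 min 37 °C dye, 30 min RT | Evaluation: % activation from peak over basal fluorescence ratio, DMSO-to-PEA scaled | Technique: Kinetic Fluo-8 calcium fluorescence | Benchmarks: Low control DMSO, high control PEA (EC100)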
GPR7 antag – antagonists of human GPR7 (neuropeptides B/W receptor 1). P48145. GPR7-expressing cells, fluorescence antagonist assay. inhibition, % at 4.4 µM. 290,000 compounds, 1.1% hits. AID 1861; in the data active means inhibition above about 16%, passing the limit was not always enough;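 further: cells stimulated with the agonist NPW; 0% = agonist with vehicle and 100% = vehicle without agonist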
Target sequence (P48145 whole entry, looked up): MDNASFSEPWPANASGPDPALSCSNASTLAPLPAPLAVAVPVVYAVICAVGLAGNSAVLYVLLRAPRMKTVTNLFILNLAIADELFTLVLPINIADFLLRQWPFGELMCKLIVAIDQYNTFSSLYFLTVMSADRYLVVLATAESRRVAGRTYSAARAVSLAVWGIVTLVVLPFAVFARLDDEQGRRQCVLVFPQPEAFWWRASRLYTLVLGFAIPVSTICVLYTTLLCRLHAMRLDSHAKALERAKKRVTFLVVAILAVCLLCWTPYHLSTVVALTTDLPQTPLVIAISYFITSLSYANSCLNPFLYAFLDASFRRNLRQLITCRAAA
TRPML3 agonist – agonists of human TRPML3 channel; HEK293 TRPML3-YFP, Fluo-8 calcium fluorescence; 100% = the carbachol control signal; activation, % at 3 µM; 220,000 compounds, 0.29% hits; AID 1448;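 active means activation above its plate's cutoff, the mean activation of the plate's test wells plus 3 SD, cut at about 12% in these data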;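 further: 0% = DMSO only wells and 100% = carbachol wells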
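Test system – HEK293 line with stable expression of human TRPML3-YFP channel · Control set – carbachol 87 µM final as high control (100%), DMSO as low control (0%) · Signal – Fluo-8 calcium dye fluorescence, ex 470-495, em 515-575 nm · Incubation – 1-h 37 °C dye load, 5-s basal, 120-s post-compound reads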
zfTRPN1 agonist – agonists of zebrafish TRPN1 channel. AID 1424. 220,000 compounds, 0.18% hits. HEK293 zebrafish TRPN1-YFP, Fluo-8 calcium fluorescence; 100% = response to 87 µM carbachol. activation, % at 3 µM;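 active means activation above its plate's cutoff, the mean activation of test wells on that plate plus 3 SD, cut at about 19% in these data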;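 further: 0% = DMSO alone and 100% = 87 µM carbachol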
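Material: zebrafish TRPN1-YFP in HEK293 cells; Doses: single test compound dose, 3 µM nominal, 0.3% DMSO; Timing: dye loading 1 h at 37 °C, then 30 min room temperature; Technique: intracellular calcium fluorescence with Fluo-8; Benchmarks: high carbachol 87 µM, low DMSO alone.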
LANA-H2A inh – blocks KSHV LANA binding to histone H2A/H2B. cell-free LANA-H2A/H2B peptide, fluorescence polarization. Q9QR71. 320,000 compounds, 0.6% hits. AID 2629. inhibition, % (no concentration beside the values); in the data active means inhibition mostly above about 10%, no sharp cut-off; inactive means mostly below about 6.7%
* marks the source's active call; other numbers are inactive results; nt = not tested or not shown; + = active, no number; ! = not confirmed by another sample. Rows were chosen to be rich in hits. Some 3.4% of all compounds tested hit in one or more screens of this group.

SMILES	TAAR1 antagonist	TAAR1 agonist	GPR7 antag	TRPML3 agonist	zfTRPN1 agonist	LANA-H2A inh
CC(=O)C1=CCN(C)CC1	-8	1	nt	nt	nt	nt
COc1cccc(C(=O)N[C@H](C(=O)N2CCC[C@H]2C(=O)NCc2ccccc2)C2CCCCC2)c1	-10	1	nt	nt	nt	nt
Cc1ccc(C(=O)NNC(=O)c2ccc(S(=O)(=O)N(C)c3ccccc3)cc2)cc1	-9	0	nt	nt	nt	nt
CC(C)(CO)NCc1cc(Br)ccc1OCc1ccccc1	-16	1	0	0	0	1
COC(=O)C1=C(C)N(CCc2ccc(OC)cc2)C(=O)C1	52*	16	17	0	2	-4
CCCCN(C=O)c1c(CC)nc2ccc(C(=O)N3CCCCC3)cn12	-17	2	nt	nt	nt	nt
COc1ccc(N2C(=O)c3n[nH]c(C)c3C2c2ccccc2)cc1 (stereo not given)	-16	0	nt	nt	nt	nt
CCOC(=O)N1CCN(C(=O)CSCC(=O)Nc2nc(-c3ccc(-c4ccccc4)cc3)cs2)CC1	70*	8	-6	2	5	5
COc1ccc2cc(/C=N/NC(=O)CN(c3ccccc3OC)S(=O)(=O)c3ccccc3)c(Cl)nc2c1	15	10	nt	nt	nt	nt
c1ccc(Nc2ccccn2)nc1	-26	1	-5	1	1	8.3*
Cc1ccc(NC(=O)Nc2ccc3c(c2)N(C)C(=O)CS3)cc1C	50*	6	10	4	7	2
COc1ccccc1-c1nnc2sc(-c3cc4ccccc4o3)nn12	-15	0	18*	0	1	-2
NS(=O)(=O)c1ccc(NC(=S)Nc2ccc(S(=O)(=O)N3CCCC3)cc2)cc1	21	3	-4	1	0	3
COC(=O)[C@]12C[C@H](CC(=O)N3CCOCC3)C(=O)N(Cc3ccccc3)C1=C[C@H](C(C)(C)C)O[C@@H]2C	-9	1	nt	nt	nt	nt
COc1ccc(OC)c(NC(=O)c2nc(S(=O)(=O)Cc3ccccc3)ncc2Cl)c1	52*	1	1	nt	nt	8
CCCCCc1ccc(OCCCC[n+]2ccccc2)c(CCCCC)c1	nt	nt	-20	0	-2	11
COc1ccccc1N1CCN(C(=O)C2CCCN(c3ncnc4c3nc3n4CCCCC3)C2)CC1 (stereo not given)	-6	5	8	nt	nt	-4
CC(C)c1ccc(NC(=O)Nc2nc(C(N)CCc3ccccc3)cs2)cc1 (stereo not given)	33	42*	nt	nt	nt	nt
COc1cc(/C=N/NC(=O)NC23CC4CC(CC(C4)C2)C3)ccc1OCC(N)=O	58*	28	-11	nt	nt	-3
Cc1nn(-c2ccccc2)c(Cl)c1CN(C(=O)CCl)c1cccc2ccccc12	50*	11	32*	-1	-1	-2
O=C(CSc1nc(CCC2CCCC2)nc2ccccc12)NCc1ccc2c(c1)OCO2	17	6	-1	0	1	15*
O=C(Nc1ccc(Oc2ccccc2)cc1)c1csc([C@@H]2O[C@H](CO)[C@@H](O)[C@H]2O)n1	59*	8	nt	nt	nt	nt
O=C1N[C@@H](Cc2ccccc2)COC(=O)[C@@H](Cc2ccc(F)cc2)C/C=C\C[C@@H]1CC(=O)N(CCO)Cc1ccccc1	54*	28	nt	nt	nt	-1
CCCCc1c(-c2ccccc2OC)ncn1Cc1cccc(-c2ccccc2)c1	51*	8	nt	nt	nt	nt
O=C(/C=C/c1ccc(OCCCF)cc1)Nc1ccnc(-c2cccnc2)n1	55*	19	2	-1	2	-8
SMILES	TAAR1 antagonist	TAAR1 agonist	GPR7 antag	TRPML3 agonist	zfTRPN1 agonist	LANA-H2A inh
C=CCOC(=O)Nc1snnc1C	-4	14	-4	0	1	nt
COc1ccc(COc2cc(-c3cccc(OC)c3)nc3ccc(NC(=O)c4ccc(OC)cc4)cc23)cc1	61*	10	5	1	2	1
CCn1c(=O)c(C(=O)NNC(=O)c2ccccc2)c(O)c2ccccc21	-1	38*	5	nt	nt	0
O=C(Cn1c(C(=O)N2CCN(C3CCCCC3)CC2)cc2sccc21)c1ccccc1	15	7	20*	1	1	-2
COc1cccc2cc(C(C)N(CCCN3CCOCC3)C(=S)Nc3cccc(C)c3C)oc12 (stereo not given)	-48	39*	8	1	1	5
COc1cc(/C=C2\SC(=S)N(NS(=O)(=O)c3ccccc3)C2=O)ccc1O	0	16	-9	17*	25*	-9
NS(=O)(=O)c1cccc(NC(=O)CC2(CC(=O)O)CCCC2)c1	-11	0	1	nt	nt	4
CC(=O)Nc1ccc(C(=O)NC2CCSc3ccccc32)cc1 (stereo not given)	-1	1	-7	nt	nt	-1
COc1ccc(CCNC(=O)c2ccc(CSc3ccc(Cl)cc3)o2)cc1OC	66*	5	nt	nt	nt	nt
CC1C(=O)N(Cc2cn(CCC3OCCO3)nn2)CCS(=O)(=O)N1Cc1ccc(-c2ccc(Cl)cc2)cc1 (stereo not given)	52*	15	nt	nt	nt	nt
C=CC[C@@H](CC(=O)N(CCO)Cc1ccccc1)C(=O)N[C@H](C)COC(=O)[C@@H](CC=C)Cc1ccc(F)cc1	-28	6	nt	nt	nt	-3
CCN(CC)C(=O)c1ncn2c1C(=O)NC[C@@H]2C	-3	1	nt	nt	nt	nt
COc1cc(/C=C/C(=O)c2ccc3c(c2)OCCO3)cc(Br)c1OCC(=O)N(C)C	13	8	15	nt	nt	0
COc1cccc(OCC(=O)N(C)Cc2nc(-c3cccc(C)c3)no2)c1	-4	-2	0	nt	nt	-2
O=C(NCc1ccccc1Cl)c1ccc(S(=O)(=O)N2CCCC2)cc1	12	-3	nt	nt	nt	nt
Cc1cc(C)c2c(=O)[nH]c(SCC(=O)NCc3ccccc3)nc2n1	2	8	3	1	0	4
CCCCCCCCC(=O)NC(NC(=S)N1CCOCC1)C(Cl)(Cl)Cl (stereo not given)	6	17	19*	0	2	2
Cc1ncc(CO)n1Cc1ccc(Cl)cc1	-2	2	nt	nt	nt	nt
Cc1ccc(NC(=O)c2nc[nH]c2C(=O)NCCCCNC(=O)c2[nH]cnc2C(=O)Nc2ccc(C)cc2)cc1	60*	18	nt	nt	nt	3
CC(C)Cc1nnc(NC(=O)CCC(=O)NCCc2ccc(Cl)cc2)s1	-8	2	-4	nt	nt	-3
Cc1cnc(NC(=O)CSc2ncc(-c3ccccc3)n2Cc2ccco2)s1	78*	58*	19	10	17	-5
